Source: ChEMBL document CHEMBL2163192, “N,N-Dimethyl-[9-(arylsulfonyl)-2,3,4,9-tetrahydro-1H-carbazol-3-yl]amines as novel, potent and selective 5-HT₆ receptor antagonists” (Bioorg Med Chem Lett, 2012)
The source made the active and inactive calls. The calls are words filed in the database; no cut-off is given here.

Tests used:
[1] = target: T1, 5-hydroxytryptamine receptor 6 (Homo sapiens, UniProt P50406); experiment: Antagonist activity at human recombinant 5-HT6 receptor expressed in CHO cells assessed as inhibition of 5-HT-stimulated cAMP accumulation after 4 hrs by luciferase reporter gene assay; assay type: functional, cell-based
How it was run: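 Cell-based, non-radioactive reporter gene assay measuring antagonism of 5-HT-stimulated cAMP formation at human 5-HT6 receptor; IC50 and Kb values determined in duplicate.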

[2] = target: Sodium-dependent serotonin transporter (Homo sapiens) (UniProt P31645); experiment: Inhibition of SERT at 1 uM
How it was run: (§1)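 In-house selectivity panel of related receptors and transporters; each compound tested at 1 μM and 10 μM; percent inhibition determined in duplicate and the mean of the two reported.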

[3] = target: T2, Alpha-1B adrenergic receptor (Homo sapiens) (UniProt P35368); experiment: Inhibition of alpha1B adrenergic receptor at 1 uM; how it was run: as §1
T2 sequence (whole entry): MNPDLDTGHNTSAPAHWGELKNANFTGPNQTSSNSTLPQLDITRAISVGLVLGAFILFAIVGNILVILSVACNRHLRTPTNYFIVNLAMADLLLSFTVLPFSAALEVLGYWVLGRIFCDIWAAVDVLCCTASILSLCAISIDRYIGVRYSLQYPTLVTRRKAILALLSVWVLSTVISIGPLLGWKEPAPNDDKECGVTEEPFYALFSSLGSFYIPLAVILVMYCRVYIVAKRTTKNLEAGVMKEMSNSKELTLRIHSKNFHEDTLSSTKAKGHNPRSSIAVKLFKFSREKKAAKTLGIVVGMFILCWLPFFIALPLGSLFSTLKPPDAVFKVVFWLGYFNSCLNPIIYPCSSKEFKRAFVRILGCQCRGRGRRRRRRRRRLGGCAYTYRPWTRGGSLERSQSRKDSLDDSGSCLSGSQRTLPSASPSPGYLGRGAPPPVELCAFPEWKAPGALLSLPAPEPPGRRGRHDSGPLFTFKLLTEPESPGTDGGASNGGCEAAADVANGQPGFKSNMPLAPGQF

[4] = target: T2, Alpha-1B adrenergic receptor (Homo sapiens); experiment: Inhibition of alpha1B adrenergic receptor at 10 uM; how it was run: as §1
[5] = target: T3, 5-hydroxytryptamine receptor 1A (Homo sapiens) (UniProt P08908); experiment: Inhibition of 5-HT1A receptor at 1 uM; how it was run: as §1
T3 sequence (whole entry): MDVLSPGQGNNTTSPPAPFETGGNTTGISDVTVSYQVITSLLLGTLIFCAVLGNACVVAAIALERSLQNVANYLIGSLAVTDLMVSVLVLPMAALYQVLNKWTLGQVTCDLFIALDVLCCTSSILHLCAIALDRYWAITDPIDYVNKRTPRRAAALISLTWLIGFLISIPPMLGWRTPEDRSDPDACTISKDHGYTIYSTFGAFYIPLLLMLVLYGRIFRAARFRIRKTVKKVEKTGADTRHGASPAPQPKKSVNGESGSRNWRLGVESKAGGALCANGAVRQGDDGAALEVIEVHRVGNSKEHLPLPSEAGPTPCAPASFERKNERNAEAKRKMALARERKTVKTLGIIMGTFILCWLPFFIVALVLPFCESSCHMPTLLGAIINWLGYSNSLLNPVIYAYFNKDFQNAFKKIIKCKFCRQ

[6] = target: T3, 5-hydroxytryptamine receptor 1A (Homo sapiens); experiment: Inhibition of 5-HT1A receptor at 10 uM; how it was run: as §1
[7] = target: 5-hydroxytryptamine receptor 2A (Homo sapiens) (UniProt P28223); experiment: Inhibition of 5-HT2A receptor at 1 uM; how it was run: as §1
[8] = target: 5-hydroxytryptamine receptor 2A (Homo sapiens) (UniProt P28223); experiment: Inhibition of 5-HT2A receptor at 10 uM; how it was run: as §1
[9] = target: D(2) dopamine receptor (Homo sapiens) (UniProt P14416); experiment: Inhibition of dopamine D2 receptor at 1 uM; how it was run: as §1
[10] = target: D(2) dopamine receptor (Homo sapiens) (UniProt P14416); experiment: Inhibition of dopamine D2 receptor at 10 uM; how it was run: as §1
[11] = target: Sodium-dependent dopamine transporter (Homo sapiens) (UniProt Q01959); experiment: Inhibition of DAT at 1 uM; how it was run: as §1
[12] = target: Sodium-dependent dopamine transporter (Homo sapiens) (UniProt Q01959); experiment: Inhibition of DAT at 10 uM; how it was run: as §1
[13] = target: Histamine H3 receptor (Homo sapiens) (UniProt Q9Y5N1); experiment: Inhibition of histamine H3 receptor at 1 uM; how it was run: as §1
[14] = target: Histamine H3 receptor (Homo sapiens) (UniProt Q9Y5N1); experiment: Inhibition of histamine H3 receptor at 10 uM; how it was run: as §1
[15] = target: Histamine H4 receptor (Homo sapiens) (UniProt Q9H3N8); experiment: Inhibition of histamine H4 receptor at 1 uM; how it was run: as §1
[16] = target: Histamine H4 receptor (Homo sapiens) (UniProt Q9H3N8); experiment: Inhibition of histamine H4 receptor at 10 uM; how it was run: as §1
[17] = target: CYP2C19 (Homo sapiens, UniProt P33261); experiment: Inhibition of human CYP2C19 at 3 uM; assay type: ADME
How it was run: (§2)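 Isoform-selective inhibition assays using heterologously expressed human CYP enzymes; compounds tested at 3 μM; percent inhibition reported.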

[18] = target: CYP2D6 (Homo sapiens, UniProt P10635); experiment: Inhibition of human CYP2D6 at 3 uM; assay type: ADME; how it was run: as §2
[19] = target: CYP3A4 (Homo sapiens, UniProt P08684); experiment: Inhibition of human CYP3A4 at 3 uM; assay type: ADME; how it was run: as §2
[20] = Cmax in Wistar rat at 10 mg/kg, po; assay type: ADME, organism-based; parameters: dose 10 mg/kg, route oral; conditions: in vivo
How it was run: (§3)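 Fasted male Wistar rats, n=3, given 10 mg/kg orally in water for injection (10 mL/kg); plasma Cmax, half-life, Vd and clearance derived, with bioavailability from comparison against the 10 mg/kg iv arm.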

[21] = Cmax in Wistar rat at 10 mg/kg, iv; assay type: ADME, organism-based; parameters: dose 10 mg/kg, route intravenous; conditions: in vivo
How it was run: (§4)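 Fasted male Wistar rats, n=3, single 10 mg/kg intravenous dose in water for injection (2 mL/kg); plasma concentration–time profile used for Cmax, AUC, half-life, Vd and clearance.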

[22] = AUC in Wistar rat at 10 mg/kg, po; assay type: ADME, organism-based; parameters: dose 10 mg/kg, route oral; conditions: plasma
How it was run: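 Fasted male Wistar rats (n = 3) received a single oral dose of 10 mg/kg in water for injection. AUC is given in ng.hr/mL as part of a pharmacokinetic profile that also includes Cmax, t1/2, Vd and clearance, and uses an i.v. 10 mg/kg arm to derive oral bioavailability.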

[23] = AUC in Wistar rat at 10 mg/kg, iv; assay type: ADME, organism-based; parameters: dose 10 mg/kg, route intravenous; conditions: plasma; how it was run: as §4
[24] = Half life in Wistar rat at 10 mg/kg, po; assay type: ADME, organism-based; parameters: dose 10 mg/kg, route oral; conditions: in vivo; how it was run: as §3
[25] = Half life in Wistar rat at 10 mg/kg, iv; assay type: ADME, organism-based; parameters: dose 10 mg/kg, route intravenous; conditions: in vivo; how it was run: as §4
[26] = test system: Rattus norvegicus; experiment: Volume of distribution in Wistar rat at 10 mg/kg, po; assay type: ADME, organism-based; parameters: dose 10 mg/kg, route oral; conditions: in vivo; how it was run: as §3
[27] = Volume of distribution in Wistar rat at 10 mg/kg, iv; assay type: ADME, organism-based; parameters: dose 10 mg/kg, route intravenous; conditions: in vivo; how it was run: as §4
[28] = Oral bioavailability in Wistar rat at 10 mg/kg; assay type: ADME, organism-based; conditions: in vivo; how it was run: as §3
[29] = Ratio of drug level in brain to plasma in Wistar rat at 10 mg/kg, po; assay type: ADME, organism-based; parameters: dose 10 mg/kg, route oral; conditions: read-out: BPR
[30] = Clearance in Wistar rat at 10 mg/kg, po; assay type: ADME, organism-based; parameters: dose 10 mg/kg, route oral; conditions: in vivo; how it was run: as §3
[31] = Clearance in Wistar rat at 10 mg/kg, iv; assay type: ADME, organism-based; parameters: dose 10 mg/kg, route intravenous; conditions: in vivo; how it was run: as §4
[32] = Drug metabolism in human liver microsomes; assay type: ADME, Microsome; conditions: read-out: Drug metabolism
[33] = Drug metabolism in rat liver microsomes; assay type: ADME, Microsome; conditions: read-out: Drug metabolism
[34] = target: Sodium-dependent serotonin transporter (Homo sapiens) (UniProt P31645); experiment: Inhibition of SERT at 10 uM; how it was run: as §1
[35] = test system: Rattus norvegicus; experiment: Cognitive enhancing effect in Wistar rat assessed as increase in time send on novel object at 1 to 10 mg/kg, po after 60 mins by novel object recognition test; assay type: functional, organism-based
How it was run: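 Novel object recognition in rats with 24-h delay procedure; 1, 3 and 10 mg/kg given orally in water for injection (2 mL/kg) 60 min before test; time exploring novel versus familiar object compared by paired t test, n = 8–10/group.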

[36] = target: T1, 5-hydroxytryptamine receptor 6; experiment: Binding affinity to human 5-HT6 receptor
How it was run: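 Radioligand binding assay at human 5-HT6 receptor; Ki values determined in triplicate.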

[37] = target: T1, 5-hydroxytryptamine receptor 6; experiment: Displacement of [3H]LSD from human cloned 5-HT6 receptor expressed in HeLa cells after 1 hr by scintillation counter; assay type: cell-based
[38] = target: T1, 5-hydroxytryptamine receptor 6; experiment: Displacement of [3H]LSD from human cloned 5-HT6 receptor expressed in HEK293 cells; assay type: cell-based

Chain of 5-hydroxytryptamine receptor 2A (Homo sapiens) (P28223 whole entry): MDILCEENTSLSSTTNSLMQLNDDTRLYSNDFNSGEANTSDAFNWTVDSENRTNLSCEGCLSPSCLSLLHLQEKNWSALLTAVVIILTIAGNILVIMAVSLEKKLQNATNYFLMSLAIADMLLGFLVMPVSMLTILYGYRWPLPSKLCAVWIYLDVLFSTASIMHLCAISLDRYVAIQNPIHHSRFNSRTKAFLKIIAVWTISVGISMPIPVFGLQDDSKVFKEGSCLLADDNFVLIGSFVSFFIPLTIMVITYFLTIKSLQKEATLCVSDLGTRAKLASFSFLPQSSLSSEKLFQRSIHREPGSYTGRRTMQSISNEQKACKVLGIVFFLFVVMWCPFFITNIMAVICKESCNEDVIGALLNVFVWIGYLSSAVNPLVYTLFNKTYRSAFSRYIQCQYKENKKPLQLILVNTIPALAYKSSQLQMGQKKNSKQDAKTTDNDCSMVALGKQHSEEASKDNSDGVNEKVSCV
T1 sequence (P50406 whole entry): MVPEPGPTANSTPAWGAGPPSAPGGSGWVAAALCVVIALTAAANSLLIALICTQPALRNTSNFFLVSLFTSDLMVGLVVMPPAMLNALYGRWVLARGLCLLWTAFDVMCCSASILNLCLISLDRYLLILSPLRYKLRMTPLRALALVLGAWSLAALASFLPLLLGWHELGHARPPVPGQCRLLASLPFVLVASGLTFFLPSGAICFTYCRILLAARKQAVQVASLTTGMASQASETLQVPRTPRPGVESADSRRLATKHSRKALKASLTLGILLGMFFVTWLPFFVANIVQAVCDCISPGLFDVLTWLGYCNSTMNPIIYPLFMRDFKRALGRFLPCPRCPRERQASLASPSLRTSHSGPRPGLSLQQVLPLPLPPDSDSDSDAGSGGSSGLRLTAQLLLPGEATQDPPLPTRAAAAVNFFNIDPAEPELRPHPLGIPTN
Chain of Histamine H4 receptor (Homo sapiens) (Q9H3N8 whole entry): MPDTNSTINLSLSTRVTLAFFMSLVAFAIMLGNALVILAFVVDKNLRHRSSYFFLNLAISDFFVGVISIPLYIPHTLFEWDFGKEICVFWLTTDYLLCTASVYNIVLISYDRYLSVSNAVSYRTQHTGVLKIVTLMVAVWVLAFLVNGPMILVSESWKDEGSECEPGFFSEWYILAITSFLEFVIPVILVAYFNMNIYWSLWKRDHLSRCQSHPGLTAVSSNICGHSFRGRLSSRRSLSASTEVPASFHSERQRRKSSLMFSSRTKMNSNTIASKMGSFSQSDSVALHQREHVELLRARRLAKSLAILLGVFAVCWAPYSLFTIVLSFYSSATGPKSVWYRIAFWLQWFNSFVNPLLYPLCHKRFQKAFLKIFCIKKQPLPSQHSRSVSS
Chain of Histamine H3 receptor (Homo sapiens) (Q9Y5N1 whole entry): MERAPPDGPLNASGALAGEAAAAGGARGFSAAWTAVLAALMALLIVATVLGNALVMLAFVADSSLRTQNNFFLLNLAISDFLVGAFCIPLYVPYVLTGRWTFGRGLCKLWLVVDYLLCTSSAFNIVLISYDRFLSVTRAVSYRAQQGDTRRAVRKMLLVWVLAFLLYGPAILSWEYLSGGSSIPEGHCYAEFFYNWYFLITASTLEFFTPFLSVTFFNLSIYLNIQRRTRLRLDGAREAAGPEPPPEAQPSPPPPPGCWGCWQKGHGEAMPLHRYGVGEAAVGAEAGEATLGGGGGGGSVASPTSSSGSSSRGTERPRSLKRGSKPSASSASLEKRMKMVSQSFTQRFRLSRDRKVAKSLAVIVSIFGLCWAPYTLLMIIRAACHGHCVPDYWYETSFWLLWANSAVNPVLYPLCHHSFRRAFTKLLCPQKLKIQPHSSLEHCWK
Chain of Sodium-dependent dopamine transporter (Homo sapiens) (Q01959 whole entry): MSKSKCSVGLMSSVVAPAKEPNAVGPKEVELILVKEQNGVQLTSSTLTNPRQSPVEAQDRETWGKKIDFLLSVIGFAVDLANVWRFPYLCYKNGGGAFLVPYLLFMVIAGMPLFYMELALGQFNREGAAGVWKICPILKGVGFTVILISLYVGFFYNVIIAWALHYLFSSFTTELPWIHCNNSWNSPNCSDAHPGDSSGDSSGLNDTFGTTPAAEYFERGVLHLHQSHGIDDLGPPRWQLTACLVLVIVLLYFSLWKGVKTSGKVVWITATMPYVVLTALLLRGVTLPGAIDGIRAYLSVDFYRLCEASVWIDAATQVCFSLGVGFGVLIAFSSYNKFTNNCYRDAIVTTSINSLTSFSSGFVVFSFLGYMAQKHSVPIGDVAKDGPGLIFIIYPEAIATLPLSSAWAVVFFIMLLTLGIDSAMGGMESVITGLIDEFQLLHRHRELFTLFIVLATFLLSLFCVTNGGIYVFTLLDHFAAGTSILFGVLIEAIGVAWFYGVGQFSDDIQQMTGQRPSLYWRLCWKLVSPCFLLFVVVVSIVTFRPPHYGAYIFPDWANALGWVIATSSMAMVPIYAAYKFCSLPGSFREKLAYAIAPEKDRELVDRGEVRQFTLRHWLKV
Chain of CYP3A4 (P08684 whole entry): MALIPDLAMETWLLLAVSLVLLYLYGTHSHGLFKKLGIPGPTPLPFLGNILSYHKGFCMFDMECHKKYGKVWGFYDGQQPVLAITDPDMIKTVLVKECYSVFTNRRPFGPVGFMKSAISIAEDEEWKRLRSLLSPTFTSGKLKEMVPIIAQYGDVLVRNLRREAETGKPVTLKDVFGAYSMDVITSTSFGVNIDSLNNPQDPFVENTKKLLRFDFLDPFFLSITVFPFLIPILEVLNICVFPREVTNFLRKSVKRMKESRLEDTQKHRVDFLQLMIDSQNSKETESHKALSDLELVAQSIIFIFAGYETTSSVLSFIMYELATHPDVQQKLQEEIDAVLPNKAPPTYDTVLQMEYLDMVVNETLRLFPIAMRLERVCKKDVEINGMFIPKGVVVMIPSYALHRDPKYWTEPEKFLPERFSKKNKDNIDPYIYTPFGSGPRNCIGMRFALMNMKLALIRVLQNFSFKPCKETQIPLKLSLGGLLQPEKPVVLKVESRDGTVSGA
Chain of CYP2D6 (P10635 whole entry): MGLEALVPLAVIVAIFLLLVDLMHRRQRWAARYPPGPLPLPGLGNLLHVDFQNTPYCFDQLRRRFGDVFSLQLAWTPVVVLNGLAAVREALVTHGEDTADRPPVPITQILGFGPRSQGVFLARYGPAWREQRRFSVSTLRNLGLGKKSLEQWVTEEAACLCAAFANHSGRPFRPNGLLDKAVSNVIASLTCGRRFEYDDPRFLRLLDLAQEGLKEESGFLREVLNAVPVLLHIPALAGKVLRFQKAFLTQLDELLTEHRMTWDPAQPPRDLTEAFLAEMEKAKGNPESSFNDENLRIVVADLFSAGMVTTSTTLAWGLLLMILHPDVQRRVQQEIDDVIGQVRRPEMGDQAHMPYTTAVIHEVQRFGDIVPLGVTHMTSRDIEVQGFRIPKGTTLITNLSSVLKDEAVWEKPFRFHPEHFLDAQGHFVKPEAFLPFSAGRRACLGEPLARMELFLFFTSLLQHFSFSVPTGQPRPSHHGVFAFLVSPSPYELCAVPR
Chain of D(2) dopamine receptor (Homo sapiens) (P14416 whole entry): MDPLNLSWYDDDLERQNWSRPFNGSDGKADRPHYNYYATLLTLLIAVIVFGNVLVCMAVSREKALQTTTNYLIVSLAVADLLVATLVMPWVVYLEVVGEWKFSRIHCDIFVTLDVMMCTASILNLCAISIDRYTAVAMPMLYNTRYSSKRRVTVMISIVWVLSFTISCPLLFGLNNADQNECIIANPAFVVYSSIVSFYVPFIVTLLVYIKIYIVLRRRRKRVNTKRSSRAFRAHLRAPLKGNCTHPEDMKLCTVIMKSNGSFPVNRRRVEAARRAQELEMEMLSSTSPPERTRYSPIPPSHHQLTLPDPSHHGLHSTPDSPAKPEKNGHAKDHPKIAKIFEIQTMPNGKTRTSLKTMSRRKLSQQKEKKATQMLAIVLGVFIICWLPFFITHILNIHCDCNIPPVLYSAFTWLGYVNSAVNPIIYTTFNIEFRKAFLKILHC
Chain of Sodium-dependent serotonin transporter (Homo sapiens) (P31645 whole entry, looked up): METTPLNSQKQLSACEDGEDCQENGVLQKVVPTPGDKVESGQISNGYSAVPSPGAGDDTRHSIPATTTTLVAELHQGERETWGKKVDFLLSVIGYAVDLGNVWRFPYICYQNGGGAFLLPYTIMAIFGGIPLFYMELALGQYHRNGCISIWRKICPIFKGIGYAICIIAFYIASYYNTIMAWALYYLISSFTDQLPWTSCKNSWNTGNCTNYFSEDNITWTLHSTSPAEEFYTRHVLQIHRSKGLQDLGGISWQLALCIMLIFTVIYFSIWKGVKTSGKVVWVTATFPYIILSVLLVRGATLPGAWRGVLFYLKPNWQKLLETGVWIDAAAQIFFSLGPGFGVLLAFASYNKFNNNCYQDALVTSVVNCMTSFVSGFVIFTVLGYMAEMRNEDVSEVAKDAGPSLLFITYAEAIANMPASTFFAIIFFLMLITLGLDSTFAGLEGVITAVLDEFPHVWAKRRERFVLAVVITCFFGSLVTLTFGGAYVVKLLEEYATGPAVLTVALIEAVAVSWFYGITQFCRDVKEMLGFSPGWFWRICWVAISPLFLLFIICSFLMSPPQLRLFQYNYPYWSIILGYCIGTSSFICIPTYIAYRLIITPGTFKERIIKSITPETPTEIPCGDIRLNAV
Chain of CYP2C19 (P33261 whole entry, canonical isoform): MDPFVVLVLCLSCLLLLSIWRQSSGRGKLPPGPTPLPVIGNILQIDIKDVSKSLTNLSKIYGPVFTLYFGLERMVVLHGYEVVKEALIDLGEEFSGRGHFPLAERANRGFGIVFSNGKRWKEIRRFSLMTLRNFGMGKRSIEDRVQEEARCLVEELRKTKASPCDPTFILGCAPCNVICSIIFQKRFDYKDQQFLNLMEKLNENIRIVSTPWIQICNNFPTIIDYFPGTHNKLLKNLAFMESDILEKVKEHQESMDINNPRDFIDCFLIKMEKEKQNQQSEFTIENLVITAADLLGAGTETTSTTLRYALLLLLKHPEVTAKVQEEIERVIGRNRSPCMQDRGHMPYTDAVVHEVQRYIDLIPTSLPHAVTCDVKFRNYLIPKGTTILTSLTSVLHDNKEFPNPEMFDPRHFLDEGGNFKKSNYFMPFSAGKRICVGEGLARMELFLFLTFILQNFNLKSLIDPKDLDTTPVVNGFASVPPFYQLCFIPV

Compound	IC50 [1] [nM]	Kb [1] [nM]	inhibition [2] [%]	inhibition [3] [%]	inhibition [4] [%]	inhibition [5] [%]	inhibition [6] [%]	inhibition [7] [%]	inhibition [8] [%]	inhibition [9] [%]	inhibition [10] [%]	inhibition [11] [%]	inhibition [12] [%]	inhibition [13] [%]	inhibition [14] [%]	inhibition [15] [%]	inhibition [16] [%]	inhibition at 3 µM [17] [%]	inhibition at 3 µM [18] [%]	inhibition [34] [%]	other results
COc1ccc2c(c1)c1c(n2S(=O)(=O)c2ccccc2)CCC(N(C)C)C1 (racemic)	457	4.7	2.52	5.21	5.26	28.3	43.1	8.15	46.7	11	51.3	1.48	6.23	22.8	32.7	0	13.9	50	50	3.35	inhibition at 3 µM [19]: 10%; Cmax [20]: 90 ng/mL; Cmax [21]: 928 ng/mL; AUC [22]: 544 ng·h/mL; AUC [23]: 2120 ng·h/mL; half-life [24]: 7.67 h; half-life [25]: 3.86 h; Vd [26]: 21.95 L/kg; Vd [27]: 24.3 L/kg; bioavailability [28]: 26%; Kp [29]: 7.6; CL/F [30]: 331 mL/min/kg; clearance [31]: 73.8 mL/min/kg; metabolised [32]: 49%; metabolised [33]: 74%; Activity [35]: Active
NC1Cc2cccc3c2c(cn3S(=O)(=O)c2ccccc2)C1 (configuration not stated)	–	–	–	–	–	–	–	–	–	–	–	–	–	–	–	–	–	–	–	–	Ki [36]: 1.6 nM
NC1CCc2[nH]c3ccc(S(=O)(=O)c4ccccc4)cc3c2C1 (configuration not stated)	–	–	–	–	–	–	–	–	–	–	–	–	–	–	–	–	–	–	–	–	Ki [37]: 58 nM
COc1ccc2c(c1)c(CCN(C)C)c1n2S(=O)(=O)c2ccccc2-1	–	–	–	–	–	–	–	–	–	–	–	–	–	–	–	–	–	–	–	–	Ki [36]: 96 nM
CN(C)C1CCc2c(c3ccccc3n2S(=O)(=O)c2cccc(Cl)c2)C1 (racemic)	–	–	2.69	4.24	7.92	29.9	50.3	7.37	35.2	15.3	32.1	0	7.21	11	39.9	4.9	10.3	–	–	1.49	Ki [38]: 4.21 nM
CN(C)C1CCc2c(c3ccccc3n2S(=O)(=O)c2cccc(C(F)(F)F)c2)C1 (racemic)	1950	20.4	9.14	5.26	8.72	44.5	57.5	5.6	19.6	16.3	60.4	18.4	24.8	26.8	49.1	4.14	18	50	50	20.7	Ki [38]: 1.92 nM; inhibition at 3 µM [19]: 10%; metabolised [32]: 17%; metabolised [33]: 72%
CN(C)C1CCc2c(c3cc(Br)ccc3n2S(=O)(=O)c2ccccc2)C1 (racemic)	2060	21.5	0	4.22	16.2	22.3	43.9	15.2	51.4	16.4	67.4	0	7.7	23.4	24.8	0	3.85	50	50	2.77	Ki [38]: 1.83 nM; inhibition at 3 µM [19]: 10%
